# Assay results: ChEMBL document CHEMBL3351250, “Modified salicylanilide and 3-phenyl-2H-benzo[e][1,3]oxazine-2,4(3H)-dione derivatives as novel inhibitors of osteoclast differentiation and bone resorption” (J Med Chem, 2014)
# Tested on: RAW264.7
# Test: Inhibition of RANKL-induced osteoclastogenesis in mouse RAW264.7 cells assessed as reduction in TRAP activity incubated for 4 days by TRAP staining assay
# Format: functional, cell-based
# Conditions: RAW264.7, 96 h
# Summary of the method: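 RAW264.7 cells were RANKL-differentiated (100 ng/mL recombinant soluble murine RANKL in α-MEM/10% FBS, compounds at various concentrations, 4 days, medium changed day 2). TRAP activity was read with 2 mg/mL 4-nitrophenyl phosphate in 0.09 M citrate buffer for 15 min at 37 °C, stopped with 0.1 N NaOH. Expressed as % of RANKL-only; IC50 is 50% inhibition.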
row,SMILES,IC50
1,O=C(Nc1ccc(Cl)cc1F)c1ccccc1O,12.5 µM

# Tested on: not listed separately
# Test: Cytotoxicity against mouse RAW264.7 cells assessed as survival rate at 10 uM after 24 hrs by MTT assay
# Format: cell-based
# Conditions: read-out: Activity
# Summary of the method: (§1)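 Cells at 1 × 10⁴/well in DMEM + 10% FBS, exposed to compounds for 24 h at 37 °C, 5% CO₂. After PBS washes, MTT (0.5 mg/mL in medium) added for 1 h at 37 °C; formazan dissolved in DMSO, absorbance read at 540 nm. Viability expressed as % of DMSO control; CC₅₀ is the concentration giving 50% loss of mean viability (N = 3).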
row,SMILES,"viability at 24 h, 10 µM"
1,O=C(Nc1ccc(F)cc1F)c1ccccc1OCc1ccc(F)cc1F,101%
2,O=C(Nc1ccc(-c2ccc(Cl)cc2F)cc1F)c1ccccc1O,90.9%
3,COc1ccc2c(=O)n(-c3ccc(I)cc3F)c(=O)oc2c1,103%
4,COc1ccc(C(=O)Nc2ccc(Cl)cc2F)c(O)c1,103%
5,COc1ccc(C(=O)Nc2ccc(F)cc2F)c(O)c1,89.7%
6,COc1ccc2c(=O)n(-c3ccc(F)cc3F)c(=O)oc2c1,90.9%
7,COc1ccc2c(=O)n(-c3ccc(Cl)cc3F)c(=O)oc2c1,100%
8,O=C(Nc1ccc(Cl)cc1F)c1ccccc1OCc1ccc(F)cc1F,107%
9,COc1ccc(C(=O)Nc2ccc(I)cc2F)c(O)c1,94.4%
10,COc1ccc(C(=O)Nc2ccc(I)cc2F)c(OC)c1,95%
11,COc1ccccc1C(=O)Nc1ccc(I)cc1F,95.4%
12,COc1ccc(C(=O)Nc2ccc(F)cc2F)c(OC)c1,102%
13,O=C(Nc1ccc(I)cc1F)c1ccccc1OCc1ccc(F)cc1F,85%
14,O=C(Nc1ccc(-c2ccc(Cl)cc2Cl)cc1F)c1ccccc1O,105%
15,COc1ccc(C(=O)Nc2ccc(-c3ccc(F)cc3F)cc2F)c(O)c1,64.5%
16,COc1ccc(C(=O)Nc2ccc(Cl)cc2F)c(OC)c1,52.9%
17,COc1ccc(C(=O)Nc2ccc(F)cc2F)c(OCc2ccc(F)cc2F)c1,106%
18,COc1ccc(C(=O)Nc2ccc(I)cc2F)cc1,91.4%

row,SMILES,"viability at 24 h, 10 µM"
1,O=C(Nc1ccc(-c2ccc(F)cc2F)cc1F)c1ccccc1O,102%
2,COc1ccc(C(=O)Nc2ccc(I)cc2F)c(OCc2ccc(F)cc2F)c1,104%
3,COc1ccc(C(=O)O)c(O)c1 [4-METHOXYSALICYLIC ACID],99.4%
4,COc1ccc(C(=O)Nc2ccc(F)cc2F)cc1,102%
5,O=C(Nc1ccc(Cl)cc1F)c1ccccc1O,93%
6,COc1ccc(C(=O)Nc2ccc(Cl)cc2F)c(OCc2ccc(F)cc2F)c1,107%
7,COc1ccc(C(=O)Nc2ccc(-c3ccc(Cl)cc3Cl)cc2F)c(O)c1,102%
8,O=C(Nc1ccc(Cl)cc1F)c1ccccc1,105%
9,O=C(Nc1ccc(I)cc1F)c1ccccc1,105%
10,O=C(Nc1ccc(F)cc1F)c1ccccc1O,76.1%
11,COc1ccccc1C(=O)Nc1ccc(Cl)cc1F,102%
12,COc1ccccc1C(=O)Nc1ccc(F)cc1F,108%
13,O=C(Nc1ccc(F)cc1F)c1ccccc1,105%
14,COc1ccc(C(=O)Nc2ccc(Cl)cc2F)cc1,106%
15,COc1ccc(C(=O)Nc2ccc(-c3ccc(Cl)cc3F)cc2F)c(O)c1,44.5%
16,O=c1oc2ccccc2c(=O)n1-c1ccc(F)cc1F,88.8%
17,O=C(Nc1ccc(I)cc1F)c1ccccc1O,96.7%

# Tested on: not listed separately
# Test: Cytotoxicity against mouse RAW264.7 cells assessed as reduction in survival rate after 24 hrs by MTT assay
# Format: cell-based
# Conditions: not given
# Summary of the method: as §1
row,SMILES,CC50 at 24 h
1,O=C(Nc1ccc(F)cc1F)c1ccccc1OCc1ccc(F)cc1F,> 40 µM
2,O=C(Nc1ccc(-c2ccc(Cl)cc2F)cc1F)c1ccccc1O,27.2 µM
3,COc1ccc2c(=O)n(-c3ccc(I)cc3F)c(=O)oc2c1,30.1 µM
4,COc1ccc(C(=O)Nc2ccc(Cl)cc2F)c(O)c1,32.3 µM
5,COc1ccc(C(=O)Nc2ccc(F)cc2F)c(O)c1,> 40 µM
6,COc1ccc2c(=O)n(-c3ccc(F)cc3F)c(=O)oc2c1,> 40 µM
7,COc1ccc2c(=O)n(-c3ccc(Cl)cc3F)c(=O)oc2c1,> 40 µM
8,O=C(Nc1ccc(Cl)cc1F)c1ccccc1OCc1ccc(F)cc1F,> 40 µM
9,COc1ccc(C(=O)Nc2ccc(I)cc2F)c(O)c1,27.6 µM
10,COc1ccc(C(=O)Nc2ccc(I)cc2F)c(OC)c1,> 40 µM
11,COc1ccccc1C(=O)Nc1ccc(I)cc1F,> 40 µM
12,COc1ccc(C(=O)Nc2ccc(F)cc2F)c(OC)c1,> 40 µM
13,O=C(Nc1ccc(I)cc1F)c1ccccc1OCc1ccc(F)cc1F,32.6 µM
14,O=C(Nc1ccc(-c2ccc(Cl)cc2Cl)cc1F)c1ccccc1O,29.8 µM
15,COc1ccc(C(=O)Nc2ccc(-c3ccc(F)cc3F)cc2F)c(O)c1,26.3 µM
16,COc1ccc(C(=O)Nc2ccc(Cl)cc2F)c(OC)c1,13.6 µM
17,COc1ccc(C(=O)Nc2ccc(F)cc2F)c(OCc2ccc(F)cc2F)c1,> 40 µM
18,COc1ccc(C(=O)Nc2ccc(I)cc2F)cc1,32.8 µM

row,SMILES,CC50 at 24 h
1,O=C(Nc1ccc(-c2ccc(F)cc2F)cc1F)c1ccccc1O,28.6 µM
2,COc1ccc(C(=O)Nc2ccc(I)cc2F)c(OCc2ccc(F)cc2F)c1,36.8 µM
3,COc1ccc(C(=O)O)c(O)c1 [4-METHOXYSALICYLIC ACID],> 40 µM
4,COc1ccc(C(=O)Nc2ccc(F)cc2F)cc1,> 40 µM
5,O=C(Nc1ccc(Cl)cc1F)c1ccccc1O,23.2 µM
6,COc1ccc(C(=O)Nc2ccc(Cl)cc2F)c(OCc2ccc(F)cc2F)c1,> 40 µM
7,COc1ccc(C(=O)Nc2ccc(-c3ccc(Cl)cc3Cl)cc2F)c(O)c1,> 40 µM
8,O=C(Nc1ccc(Cl)cc1F)c1ccccc1,> 40 µM
9,O=C(Nc1ccc(I)cc1F)c1ccccc1,> 40 µM
10,O=C(Nc1ccc(F)cc1F)c1ccccc1O,38.4 µM
11,COc1ccccc1C(=O)Nc1ccc(Cl)cc1F,> 40 µM
12,COc1ccccc1C(=O)Nc1ccc(F)cc1F,> 40 µM
13,O=C(Nc1ccc(F)cc1F)c1ccccc1,> 40 µM
14,O=C(O)c1ccccc1O [SALICYLIC ACID],> 40 µM
15,COc1ccc(C(=O)Nc2ccc(Cl)cc2F)cc1,> 40 µM
16,O=c1oc2ccccc2c(=O)n1-c1ccc(F)cc1F,> 40 µM
17,O=C(Nc1ccc(I)cc1F)c1ccccc1O,23.3 µM

# Tested on: RAW264.7
# Test: Inhibition of RANKL-induced osteoclastogenesis in mouse RAW264.7 cells assessed as TRAP+ multinucleated cells level at 10 uM incubated for 4 days by TRAP staining assay
# Format: functional
# Parameters: scale not given: the % may be the effect or the level left
# Conditions: not given
# Summary of the method: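 Cells plated at 1 × 10³ (96-well) or 5 × 10⁴ (48-well) in α-MEM with 10% FBS, 2 mM […], 100 ng/mL recombinant murine RANKL and compound for 4 days; medium changed on day 2. Fixed in acetone/citrate/formaldehyde for 5 min and TRAP-stained. TRAP⁺ cells with >5 nuclei counted by light microscopy, expressed as % of the RANKL-only group.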
row,SMILES,Activity
1,O=C(Nc1ccc(F)cc1F)c1ccccc1OCc1ccc(F)cc1F,97.6%
2,O=C(Nc1ccc(-c2ccc(Cl)cc2F)cc1F)c1ccccc1O,84.8%
3,COc1ccc2c(=O)n(-c3ccc(I)cc3F)c(=O)oc2c1,44.4%
4,COc1ccc(C(=O)Nc2ccc(Cl)cc2F)c(O)c1,23.8%
5,COc1ccc(C(=O)Nc2ccc(F)cc2F)c(O)c1,74.9%
6,COc1ccc2c(=O)n(-c3ccc(F)cc3F)c(=O)oc2c1,67.5%
7,COc1ccc2c(=O)n(-c3ccc(Cl)cc3F)c(=O)oc2c1,36%
8,O=C(Nc1ccc(Cl)cc1F)c1ccccc1OCc1ccc(F)cc1F,74.6%
9,COc1ccc(C(=O)Nc2ccc(I)cc2F)c(O)c1,39.4%
10,COc1ccc(C(=O)Nc2ccc(I)cc2F)c(OC)c1,92.4%
11,COc1ccccc1C(=O)Nc1ccc(I)cc1F,106.6%
12,COc1ccc(C(=O)Nc2ccc(F)cc2F)c(OC)c1,93%
13,O=C(Nc1ccc(I)cc1F)c1ccccc1OCc1ccc(F)cc1F,85.5%
14,O=C(Nc1ccc(-c2ccc(Cl)cc2Cl)cc1F)c1ccccc1O,91.2%
15,COc1ccc(C(=O)Nc2ccc(-c3ccc(F)cc3F)cc2F)c(O)c1,50.1%
16,COc1ccc(C(=O)Nc2ccc(Cl)cc2F)c(OC)c1,60.2%
17,COc1ccc(C(=O)Nc2ccc(F)cc2F)c(OCc2ccc(F)cc2F)c1,66.2%
18,COc1ccc(C(=O)Nc2ccc(I)cc2F)cc1,89.3%

row,SMILES,Activity
1,O=C(Nc1ccc(-c2ccc(F)cc2F)cc1F)c1ccccc1O,100.1%
2,COc1ccc(C(=O)Nc2ccc(I)cc2F)c(OCc2ccc(F)cc2F)c1,51.3%
3,COc1ccc(C(=O)O)c(O)c1 [4-METHOXYSALICYLIC ACID],79.6%
4,COc1ccc(C(=O)Nc2ccc(F)cc2F)cc1,73.3%
5,O=C(Nc1ccc(Cl)cc1F)c1ccccc1O,49.4%
6,COc1ccc(C(=O)Nc2ccc(Cl)cc2F)c(OCc2ccc(F)cc2F)c1,68.7%
7,COc1ccc(C(=O)Nc2ccc(-c3ccc(Cl)cc3Cl)cc2F)c(O)c1,92.5%
8,O=C(Nc1ccc(Cl)cc1F)c1ccccc1,77.9%
9,O=C(Nc1ccc(I)cc1F)c1ccccc1,76.8%
10,O=C(Nc1ccc(F)cc1F)c1ccccc1O,85.2%
11,COc1ccccc1C(=O)Nc1ccc(Cl)cc1F,86%
12,COc1ccccc1C(=O)Nc1ccc(F)cc1F,89.1%
13,O=C(Nc1ccc(F)cc1F)c1ccccc1,75.2%
14,COc1ccc(C(=O)Nc2ccc(Cl)cc2F)cc1,100.4%
15,COc1ccc(C(=O)Nc2ccc(-c3ccc(Cl)cc3F)cc2F)c(O)c1,60.6%
16,O=c1oc2ccccc2c(=O)n1-c1ccc(F)cc1F,82.5%
17,O=C(Nc1ccc(I)cc1F)c1ccccc1O,70.6%

# Tested on: RAW264.7
# Test: Inhibition of RANKL-induced osteoclastogenesis in mouse RAW264.7 cells assessed as TRAP+ multinucleated cells level incubated for 4 days by TRAP staining assay
# Format: functional, cell-based
# Conditions: RAW264.7, 96 h
# Summary of the method: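 RAW264.7 cells in α-MEM with 10% FBS, 2 mM […], 100 ng/mL recombinant soluble murine RANKL and a range of compound concentrations for 4 days, with medium changed on day 2. Cells fixed in acetone/citrate/formaldehyde for 5 min and TRAP-stained. Cells with >5 nuclei counted by light microscopy and expressed as % of RANKL-only; IC50 is 50% inhibition.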
row,SMILES,IC50
1,O=C(Nc1ccc(Cl)cc1F)c1ccccc1O,10 µM
